# Measurements from ChEMBL document CHEMBL1151801, “Synthesis of new indeno[1,2-e]pyrimido[4,5-b][1,4]diazepine-5,11-diones as potential antitumor agents” (2008).
# Activity calls are given as the source filed them.
# What was measured:
# BT-549 = assay: Antitumor activity against human BT549 cells after 48 hrs by SRB assay; assay type: functional; conditions: BT-549, 48 h
# Outline: (§1)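 NCI in vitro human tumor cell line screen. Cells were exposed continuously to compound for 48 h at five concentration levels (100, 10, 1.0, 0.1 and 0.01). Growth was estimated by sulforhodamine B protein staining. GI50 is the concentration giving a 50% reduction in net protein increase relative to control cells over the incubation.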
# SF-268 = assay: Antitumor activity against human SF268 cells after 48 hrs by SRB assay; assay type: functional; conditions: SF-268, 48 h; outline: as §1
# K562 = assay: Antitumor activity against human K562 cells after 48 hrs by SRB assay; assay type: functional; conditions: K562, 48 h; outline: as §1
# MDA-MB-435 = assay: Antitumor activity against human MDA-MB-435 cells after 48 hrs by SRB assay; assay type: functional; conditions: MDA-MB-435, 48 h; outline: as §1
# A549 = assay: Antitumor activity against human A549 cells after 48 hrs by SRB assay; assay type: functional; conditions: A549, 48 h; outline: as §1
# NCI-H522 = assay: Antitumor activity against human NCI-H522 cells after 48 hrs by SRB assay; assay type: functional; conditions: NCI-H522, 48 h; outline: as §1
# SNB-75 = assay: Antitumor activity against human SNB75 cells after 48 hrs by SRB assay; assay type: functional; conditions: SNB-75, 48 h; outline: as §1
# OVCAR-3 = assay: Antitumor activity against human OVCAR-3 cells after 48 hrs by SRB assay; assay type: functional; conditions: OVCAR-3, 48 h; outline: as §1
# HOP-62 = assay: Antitumor activity against human HOP62 cells after 48 hrs by SRB assay; assay type: functional; conditions: HOP-62, 48 h; outline: as §1
# HT-29 = assay: Antitumor activity against human HT-29 cells after 48 hrs by SRB assay; assay type: functional; conditions: HT-29, 48 h; outline: as §1
# MDA-MB-231 = assay: Antitumor activity against human MDA-MB-231 cells after 48 hrs by SRB assay; assay type: functional; conditions: MDA-MB-231, 48 h; outline: as §1
# SF-295 = assay: Antitumor activity against human SF295 cells after 48 hrs by SRB assay; assay type: functional; conditions: SF-295, 48 h; outline: as §1
# OVCAR-8 = assay: Antitumor activity against human OVCAR8 cells after 48 hrs by SRB assay; assay type: functional; conditions: OVCAR-8, 48 h; outline: as §1
# OVCAR-4 = assay: Antitumor activity against human OVCAR4 cells after 48 hrs by SRB assay; assay type: functional; conditions: OVCAR-4, 48 h; outline: as §1
# NCI/ADR-RES = assay: Antitumor activity against human NCI/ADR-RES cells after 48 hrs by SRB assay; assay type: functional; outline: as §1
# DU-145 = assay: Antitumor activity against human DU145 cells after 48 hrs by SRB assay; assay type: functional; conditions: DU-145, 48 h; outline: as §1
# 786-0 = assay: Antitumor activity against human 786-0 cells after 48 hrs by SRB assay; assay type: functional; conditions: 786-0, 48 h; outline: as §1
# CCRF-CEM = assay: Antitumor activity against human CCRF-CEM cells after 48 hrs by SRB assay; assay type: functional; outline: as §1
# [1] = Antitumor activity against human Hs 578T cells after 48 hrs by SRB assay; assay type: functional; outline: as §1
# UO-31 = assay: Antitumor activity against human UO31 cells after 48 hrs by SRB assay; assay type: functional; conditions: UO-31, 48 h
# Outline: (§2)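 NCI in vitro human tumor cell line screen. Continuous 48 h drug exposure at five concentrations (100, 10, 1.0, 0.1 and 0.01 µM). Cell growth estimated by sulforhodamine B protein staining. GI50 defined as the concentration giving 50% reduction in net protein increase versus control cells over the incubation.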
# MCF7 = assay: Antitumor activity against human MCF7 cells after 48 hrs by SRB assay; assay type: functional; conditions: MCF7, 48 h; outline: as §1
# SF-539 = assay: Antitumor activity against human SF539 cells after 48 hrs by SRB assay; assay type: functional; conditions: SF-539, 48 h; outline: as §1
# HCT-116 = assay: Antitumor activity against human HCT116 cells after 48 hrs by SRB assay; assay type: functional; conditions: HCT-116, 48 h; outline: as §1
# HL-60(TB) = assay: Antitumor activity against human HL-60(TB) cells after 48 hrs by SRB assay; assay type: functional; conditions: HL-60, 48 h; outline: as §1
# HCT-15 = assay: Antitumor activity against human HCT15 cells after 48 hrs by SRB assay; assay type: functional; conditions: HCT-15, 48 h; outline: as §1
# COLO 205 = assay: Antitumor activity against human COLO205 cells after 48 hrs by SRB assay; assay type: functional; conditions: COLO 205, 48 h; outline: as §1
# NCI-H226 = assay: Antitumor activity against human NCI-H226 cells after 48 hrs by SRB assay; assay type: functional; conditions: NCI-H226, 48 h; outline: as §1
# MOLT-4 = assay: Antitumor activity against human MOLT4 cells after 48 hrs by SRB assay; assay type: functional; conditions: MOLT-4, 48 h; outline: as §1
# NCI-H23 = assay: Antitumor activity against human NCI-H23 cells after 48 hrs by SRB assay; assay type: functional; conditions: NCI-H23, 48 h; outline: as §1
# IGROV-1 = assay: Antitumor activity against human IGROV1 cells after 48 hrs by SRB assay; assay type: functional; conditions: IGROV-1, 48 h; outline: as §1
# PC-3 = assay: Antitumor activity against human PC3 cells after 48 hrs by SRB assay; assay type: functional; conditions: PC-3, 48 h; outline: as §1
# CAKI-1 = assay: Antitumor activity against human Caki1 cells after 48 hrs by SRB assay; assay type: functional; conditions: CAKI-1, 48 h; outline: as §1
# NCI-H322M = assay: Antitumor activity against human NCI-H322M cells after 48 hrs by SRB assay; assay type: functional; outline: as §1
# SW-620 = assay: Antitumor activity against human SW620 cells after 48 hrs by SRB assay; assay type: functional; conditions: SW-620, 48 h; outline: as §2
# SR = assay: Antitumor activity against human SR cells after 48 hrs by SRB assay; assay type: functional; outline: as §1
# HCC 2998 = assay: Antitumor activity against human HCC2998 cells after 48 hrs by SRB assay; assay type: functional; conditions: HCC 2998, 48 h; outline: as §1
# NCI60 = assay: Antitumor activity against human NCI60 cells at 1 uM; assay type: functional, cell-based
# ACHN = assay: Antitumor activity against human ACHN cells after 48 hrs by SRB assay; assay type: functional; outline: as §1
# [2] = read-out: LC50 (the source's name)
smiles,measurement,setting,value
CSc1nc2c(c(=O)[nH]1)NC1=C(C(=O)c3ccccc31)C(c1ccc(F)cc1)N2 (stereo not given),GI50,BT-549,8.5 µM
same,CC50,BT-549; [2],> 100 µM
same,GI50,SF-268,12.7 µM
same,CC50,SF-268; [2],> 100 µM
same,GI50,K562,4.05 µM
same,LC50,K562,> 100 µM
same,GI50,MDA-MB-435,1.65 µM
same,LC50,MDA-MB-435,> 100 µM
same,GI50,A549,12.6 µM
same,CC50,A549; [2],> 100 µM
same,GI50,NCI-H522,3.17 µM
same,CC50,NCI-H522; [2],> 100 µM
same,GI50,SNB-75,1.46 µM
same,LC50,SNB-75,> 100 µM
same,GI50,OVCAR-3,3.38 µM
same,CC50,OVCAR-3; [2],61.8 µM
same,GI50,HOP-62,11.9 µM
same,CC50,HOP-62; [2],95.6 µM
same,GI50,HT-29,3.36 µM
same,LC50,HT-29,35.1 µM
same,GI50,MDA-MB-231,12.6 µM
same,"LC50 (lethal concentration, 50% net cell kill)",MDA-MB-231,> 100 µM
same,GI50,SF-295,3.67 µM
same,CC50,SF-295; [2],> 100 µM
same,GI50,OVCAR-8,13.1 µM
same,LC50 (concentration causing 50% net cell kill),OVCAR-8,95.2 µM
same,GI50,OVCAR-4,15.4 µM
same,CC50,OVCAR-4; [2],> 100 µM
same,GI50,NCI/ADR-RES,6.42 µM
same,LC50,NCI/ADR-RES,> 100 µM
same,GI50,DU-145,16.2 µM
same,CC50,DU-145; [2],> 100 µM
same,GI50,786-0,12.4 µM
same,CC50,786-0; [2],60.4 µM
same,GI50,CCRF-CEM,8.16 µM
same,CC50,CCRF-CEM; [2],> 100 µM
same,GI50,[1],5.85 µM
same,CC50,[1]; [2],> 100 µM
same,GI50,UO-31,16.3 µM
same,CC50,UO-31; [2],> 100 µM
same,GI50,MCF7,5.18 µM
same,LC50 (concentration causing 50% net cell kill),MCF7,> 100 µM
same,GI50,SF-539,8.9 µM
same,LC50 (concentration killing 50% of cells),SF-539,92 µM
same,GI50,HCT-116,7.23 µM
same,LC50 (50% lethal concentration),HCT-116,44.7 µM
same,GI50,HL-60(TB),6.54 µM
same,LC50,HL-60(TB),> 100 µM
same,GI50,HCT-15,4.57 µM
same,LC50 (concentration killing 50% of starting cells),HCT-15,> 100 µM
same,GI50,COLO 205,13 µM
same,CC50,COLO 205; [2],> 100 µM
same,GI50,NCI-H226,15.3 µM
same,LC50,NCI-H226,> 100 µM
same,GI50,MOLT-4,19.5 µM
same,LC50,MOLT-4,> 100 µM
same,GI50,NCI-H23,13.5 µM
same,LC50,NCI-H23,> 100 µM
same,GI50,IGROV-1,11.3 µM
same,CC50,IGROV-1; [2],> 100 µM
same,GI50,PC-3,7.72 µM
same,CC50,PC-3; [2],> 100 µM
same,GI50,CAKI-1,3.3 µM
same,LC50,CAKI-1,> 100 µM
same,GI50,NCI-H322M,13.9 µM
same,CC50,NCI-H322M; [2],> 100 µM
same,GI50,SW-620,4.48 µM
same,LC50,SW-620,> 100 µM
same,GI50,SR,6.31 µM
same,LC50 (concentration killing 50% of cells),SR,> 100 µM
same,GI50,HCC 2998,12.2 µM
same,CC50,HCC 2998; [2],76.1 µM
same,Activity,NCI60,Active
same,GI50,ACHN,11.6 µM
same,CC50,ACHN; [2],> 100 µM
